According to ChEMBL document CHEMBL4680104, “Structure-Based Optimization of Small-Molecule Inhibitors for the β-Catenin/B-Cell Lymphoma 9 Protein-Protein Interaction” (J Med Chem, 2018):
Each block holds one molecule with its values, some of them ahead of it. Calls of active or inactive are those of the source. No cut-off for these calls is given here.

Assays:
A549 = assay: Cytotoxicity in human A549 cells assessed as reduction in cell viability incubated for 72 hrs by MTS assay; type: functional, cell-based; conditions: A549, 72 h
In short: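 Cells seeded at 5 × 10^3 cells/well, kept overnight at 37 °C, then exposed to inhibitors at various concentrations for 72 h. Viability read with a freshly mixed PMS (0.92 mg/mL) : MTS (2 mg/mL) reagent at 1:19, incubated 3 h at 37 °C, A490 measured. […] Triplicate; mean ± SD.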

[1] = target: T1, beta-catenin-B-cell lymphoma 9 protein complex (Homo sapiens) (UniProt P35222+O00512); assay: Inhibition of protein interaction between beta-catenin /BCL9 in human SW480 cells assessed as reduction in Wnt target genes by measuring LEF1 mRNA expression incubated for 24 hrs by qPCR analysis; type: cell-based
In short: (§1)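 SW480 cells at 1 × 10^6/mL were treated with a range of inhibitor concentrations for 24 h. Total RNA was extracted with TRIzol and reverse-transcribed to cDNA. SYBR Green qPCR was run for Axin2, LEF1 and cyclin D1, with HPRT as a non-target housekeeping gene. CT values were normalized to GAPDH. Triplicate.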

[2] = target: T1, beta-catenin-B-cell lymphoma 9 protein complex (Homo sapiens); assay: Inhibition of protein interaction between beta-catenin /BCL9 in human SW480 cells assessed as reduction in Wnt target genes by measuring Axin2 mRNA expression incubated for 24 hrs by qPCR analysis; type: cell-based; in short: as §1
[3] = target: T1, beta-catenin-B-cell lymphoma 9 protein complex (Homo sapiens); assay: Inhibition of protein interaction between beta-catenin /BCL9 in human SW480 cells assessed as reduction in Wnt target genes by measuring cyclin D1 mRNA expression incubated for 24 hrs by qPCR analysis; type: cell-based; in short: as §1
[4] = target: T1, beta-catenin-B-cell lymphoma 9 protein complex (Homo sapiens); assay: Inhibition of protein interaction between beta-catenin /BCL9 in human SW480 cells assessed as reduction in active form of beta-catenin expression incubated for 24 hrs by Western blot analysis; type: cell-based
In short: (§2)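 SW480 cells at 1 × 10^6 cells/mL were treated with a range of inhibitor concentrations for 24 h. Cells were lysed in Tris/NaCl/NP-40/deoxycholate/SDS buffer with protease inhibitors. Lysates were run on 8% SDS-PAGE and blotted to nitrocellulose. Blots were probed overnight at 4 °C for total β-catenin (mostly the E-cadherin-bound pool), active β-catenin (dephosphorylated S37/T41), cyclin D1, c-myc and β-tubulin. Detection used infrared secondary antibodies. Duplicate.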

[5] = Effect on HPRT mRNA expression in human SW480 cells at 50 uM incubated for 24 hrs by qPCR analysis relative to control; type: ADME, cell-based; conditions: read-out: FC
In short: (§3)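 SW480 cells at 1 × 10^6/mL were treated with inhibitor for 24 h. Total RNA was extracted with TRIzol and cDNA made by first-strand synthesis. SYBR green qPCR used human HPRT primers, with CT values normalised to GAPDH as internal reference. Performed in triplicate.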

HCT-116 = assay: Inhibition of protein interaction between full-length beta-catenin (unknown origin) / full-length E-cadherin (unknown origin) in human HCT-116 cells incubated for 24 hrs by co-immunoprecipitation assay; type: cell-based
In short: (§4)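 Intact HCT116 cells at 1 × 10^6/mL were treated with a range of inhibitor concentrations for 24 h. They were then lysed in Tris pH 7.4/NaCl/NP-40/EDTA buffer with protease inhibitors and precleared on A/G agarose. Anti-β-catenin immunoprecipitation ran overnight at 4 °C, with A/G capture for 3 h and five washes. Samples were run on 8% SDS-PAGE and immunoblotted for BCL9 and E-cadherin.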

[6] = Drug level in human HCT-116 cells assessed as per million cells at 50 uM incubated for 6 hrs at 4 degC in presence of DMEM media with 10% FBS; type: ADME, cell-based; conditions: hct-116, 6 h
In short: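 Cells were incubated with 50 μM compound for 6 h in 5 mL DMEM with 10% FBS, at 37 °C or at 4 °C. Cell-bound compound was quantified by a previously described method and expressed as nmol per million cells. The 4 °C incubation was used to estimate binding to the cell membrane through nonspecific association.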

[7] = target: T1, beta-catenin-B-cell lymphoma 9 protein complex (Homo sapiens); assay: Inhibition of protein interaction between full-length beta-catenin (unknown origin) / full-length BCL9 (unknown origin) in human HCT-116 cells incubated for 24 hrs by co-immunoprecipitation assay; type: cell-based; in short: as §4
[8] = Inhibition of protein interaction between beta-catenin D145A/E155A mutant (unknown origin)/N-terminal biotinylated human BCL9 ( 350 to 375 residues) incubated for 1 hr by Alpha-screen competitive inhibition assay
[9] = target: T1, beta-catenin-B-cell lymphoma 9 protein complex (Homo sapiens); assay: Inhibition of protein interaction between beta-catenin /BCL9 in human SW480 cells assessed as reduction in Wnt target genes by measuring c-Myc protein expression at 25 to 100 uM incubated for 24 hrs by Western blot analysis; type: cell-based; conditions: dose 25-100 µM; in short: as §2
SW480 [10] = assay: Cytotoxic activity in human SW480 cells at 800 uM incubated for 4 hrs by LDH release assay; type: cell-based; conditions: sw480, 4 h
In short: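 SW480 cells were seeded at 2 × 10^4 cells/well and kept overnight at 37 °C. They were then exposed to a range of inhibitor concentrations for 4 h. LDH in the culture supernatant was measured with a diagnostic kit by absorbance at 490 nm. Percent cytotoxicity was calculated from experimental release against maximum release, with background subtracted. Run in triplicate.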

[11] = Inhibition of protein interaction between C-terminal 6x-histidine tagged full-length beta-catenin (1 to 781 residues) (unknown origin)/N-terminal biotinylated human E-cadherin (824 to 877 residues) incubated for 1 hr by Alpha-screen competitive inhibition assay
In short: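 Full-length β-catenin (residues 1–781) with a C-terminal His6 tag was expressed in E. coli BL21(DE3) after IPTG induction at 20 °C. It was purified by Ni-NTA, anion-exchange and size-exclusion chromatography. For the assay, 40 nM β-catenin was preincubated for 30 min at 4 °C with 5 nM biotinylated BCL9 or 10 nM biotinylated E-cadherin. Inhibitor was then added for 1 h at 4 °C, followed by 10 μg/mL donor and acceptor beads for 1 h at 4 °C. IC50 was obtained by nonlinear fit and converted to Ki by the Nikolovska-Coleska method. Triplicate, mean ± SD.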

SW480 [12] = assay: Effect on E-cadherin-bound beta-catenin levels in human SW480 cells at 25 to 100 uM incubated for 24 hrs by Western blot analysis; type: functional, cell-based; conditions: dose 25-100 µM; in short: as §2
[13] = Inhibition of protein interaction between beta-catenin D145A mutant (unknown origin)/N-terminal biotinylated human BCL9 ( 350 to 375 residues) incubated for 1 hr by Alpha-screen competitive inhibition assay
[14] = Inhibition of protein interaction between beta-catenin K181A mutant (unknown origin)/N-terminal biotinylated human BCL9 ( 350 to 375 residues) incubated for 1 hr by Alpha-screen competitive inhibition assay
[15] = target: T1, beta-catenin-B-cell lymphoma 9 protein complex (Homo sapiens); assay: Inhibition of protein interaction between beta-catenin /BCL9 in human SW480 cells assessed as reduction in Wnt target genes by measuring cyclin D1 protein expression at 2 to 8 uM incubated for 24 hrs by Western blot analysis; type: cell-based; conditions: dose 2-8 µM; in short: as §2
[16] = Effect on HPRT mRNA expression in human SW480 cells at 2 uM incubated for 24 hrs by qPCR analysis relative to control; type: ADME, cell-based; conditions: read-out: FC; in short: as §3
[17] = Effect on HPRT mRNA expression in human SW480 cells at 4 uM incubated for 24 hrs by qPCR analysis relative to control; type: ADME, cell-based; conditions: read-out: FC; in short: as §3

SMILES: Cl.Cl.O=C(Nc1ccc(O[C@H]2CCNC2)c(-c2ccc(F)cc2)c1)c1ccc(O[C@H]2CCNC2)c(-c2ccc3cc(F)ccc3c2)c1
IC50 (A549): 3.7 µM

SMILES: Cl.Cl.O=C(Nc1ccc(O[C@H]2CCNC2)c(-c2ccc(F)cc2)c1)c1ccc(O[C@H]2CCNC2)c(-c2ccc(F)c(F)c2)c1
inhibition [1]: Dose-dependent effect
inhibition [2]: Dose-dependent effect
inhibition [3]: Dose-dependent effect

SMILES: Cl.Cl.O=C(Nc1ccc(O[C@H]2CCNC2)c(-c2ccc(F)cc2)c1)c1ccc(O[C@H]2CCNC2)c(C2CCC(C(F)(F)F)CC2)c1 (stereo partly specified)
IC50 (A549): 4.8 µM

SMILES: Cl.Cl.O=C(Nc1ccc(O[C@@H]2CCNC2)c(-c2cccc(-c3nn[nH]n3)c2)c1)c1ccc(O[C@H]2CCNC2)c(-c2ccc(F)c(F)c2)c1
inhibition [4]: Dose-dependent effect
fold induction at 50 µM [5]: 0.979
inhibition [1]: Dose-dependent effect
inhibition (HCT-116): inactive
Drug uptake [6]: 5.1 nmol
inhibition [7]: Dose-dependent effect
Ki [8]: 12 µM
inhibition [9]: Active
Activity (SW480 [10]): Non-Toxic
Ki [11]: > 915 µM
IC50 (A549): > 400 µM
Activity (SW480 [12]): inactive
inhibition [2]: Dose-dependent effect
inhibition [3]: Dose-dependent effect
Ki [13]: 3 µM
Ki [14]: 4.1 µM

SMILES: Cl.Cl.O=C(Nc1ccc(O[C@H]2CCNC2)c(-c2ccc(F)cc2)c1)c1cnc(O[C@H]2CCNC2)c(-c2ccc(F)c(F)c2)c1
IC50 (A549): 26 µM

inhibition [4]: Dose-dependent effect
inhibition [1]: Dose-dependent effect
Ki [8]: 12 µM
inhibition [15]: Active
inhibition [2]: Dose-dependent effect
inhibition [3]: Dose-dependent effect
Ki [13]: 4.2 µM
Ki [14]: 1.7 µM
SMILES: Cl.Cl.O=C(Nc1ccc(O[C@H]2CCNC2)c(-c2ccc(F)cc2)c1)c1ccc(O[C@H]2CCNC2)c(-c2ccc3ccsc3c2)c1
IC50 (A549): 9.4 µM
fold induction at 2 µM [16]: 1.21
fold induction at 4 µM [17]: 1.04

SMILES: Cc1cc(F)ccc1-c1cc(NC(=O)c2ccc(O[C@H]3CCNC3)c(-c3ccc(F)c(F)c3)c2)ccc1O[C@H]1CCNC1.Cl.Cl
IC50 (A549): 10 µM
fold induction at 2 µM [16]: 0.166
fold induction at 4 µM [17]: 0.136
